In PMC3683571 (Journal of the American Chemical Society, 2013):
“Also recorded” adds a separate entry of the source.

How the values were obtained:
PSMA = PSMA (Homo sapiens, UniProt Q04609); test: Biosensing; type: binding
Method in brief: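 Virus-PEDOT films, with ligand-displaying phage either unwrapped or wrapped with a chemically synthesized ligand wrapper, were exposed to a series of PSMA dimer concentrations. The read-out was relative impedance change (ΔR/Ro) versus frequency, with noise taken as the SD of five impedance measurements. Controls were films with control phage, ligand-free films, and films with wrapper alone; transferrin receptor served as a specificity target. Kd, Hill n and LOD came from Hill fits.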

PSMA dimer = test: Phage-based ELISA, binding to PSMA dimer; conditions: as shown in Figure 1
[1] = in previous studies, no reference given; cited from earlier work
PSMA monomer = test: Phage-based ELISA, binding to PSMA monomer; conditions: Figure 1, standard error (n = 3)

PSMA, sequence (Q04609 whole entry): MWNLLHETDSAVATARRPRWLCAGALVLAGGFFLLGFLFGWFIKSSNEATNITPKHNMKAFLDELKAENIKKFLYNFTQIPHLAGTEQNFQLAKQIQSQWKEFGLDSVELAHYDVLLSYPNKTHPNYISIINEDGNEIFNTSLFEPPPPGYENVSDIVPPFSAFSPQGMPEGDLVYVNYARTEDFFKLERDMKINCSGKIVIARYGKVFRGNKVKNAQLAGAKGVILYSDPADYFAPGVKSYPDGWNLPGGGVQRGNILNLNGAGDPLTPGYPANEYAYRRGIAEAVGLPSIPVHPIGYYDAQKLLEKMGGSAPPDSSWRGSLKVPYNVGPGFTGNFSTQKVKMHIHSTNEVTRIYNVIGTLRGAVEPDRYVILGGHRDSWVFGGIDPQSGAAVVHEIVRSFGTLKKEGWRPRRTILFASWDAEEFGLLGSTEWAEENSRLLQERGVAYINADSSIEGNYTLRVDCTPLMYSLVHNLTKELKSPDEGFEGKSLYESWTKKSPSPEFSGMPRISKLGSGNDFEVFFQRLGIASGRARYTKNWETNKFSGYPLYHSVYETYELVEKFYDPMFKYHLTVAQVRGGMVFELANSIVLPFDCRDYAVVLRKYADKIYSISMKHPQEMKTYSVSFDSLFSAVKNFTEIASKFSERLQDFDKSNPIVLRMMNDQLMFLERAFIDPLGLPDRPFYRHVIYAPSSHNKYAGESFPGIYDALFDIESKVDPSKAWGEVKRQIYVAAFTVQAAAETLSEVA

Sequence | solubility in water [1] | binding to the PSMA monomer (ELISA) (PSMA monomer) | other results
CALCEFLG [KCS-1] |  |  | binding to PSMA / change in impedance, negative controls (PSMA; EIS, PBF-Tween buffer, PEDOT films): no significant binding to PSMA; also recorded: negligible change in impedance caused by the wrapper
CALCEFLG [compound 1] | limited solubility in water |  | apparent affinity for PSMA, peptide 1 versus peptide 2 (PSMA dimer): much lower apparent affinity for PSMA than peptide 2
CALCEFLG [phage-1] |  | Neither phage-displayed ligand binds with significant affinity to the PSMA monomer | 
SECVEVFQNSCDW [compound 2] | limited solubility in water |  | 
SECVEVFQNSCDW [phage-2] |  | Neither phage-displayed ligand binds with significant affinity to the PSMA monomer | LOD (calculated) (PSMA; PBF, defined as 3x over background signal, calculated from line fits to the data in Figure 4F): 6 nM; cooperative binding (PSMA; from n-values obtained >1, Hill fit, PBF): can access cooperative binding
